thrombin 1536: inhibitors of human thrombin. 220,000 tested, 0.26% active. AID 1046. P00734. alpha-thrombin, Boc-VPR-AMC fluorogenic substrate cleavage. inhibition, % at 5 µM;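 active means inhibition at or above 40%; inactive means inhibition below 40%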;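 further: 0% = enzyme with no compound and 100% = wells without enzyme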
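Test system: human alpha-thrombin; medium: pH 7.5 Tris-saline with Tween 20; times: reaction at room temperature; signal: AMC fluorescence at 355 nm excitation and 460 nm emission; also added: Boc-VPR-AMC substrate, 15 µM final; dosing: one concentration per compound, 5 µM, with 0.2% DMSO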
KLK5 inh: inhibitors of human kallikrein 5. Q9Y337. recombinant hK5, fluorogenic AMC substrate cleavage. inhibition, % at 5 µM. 210,000 tested, 0.59% active;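 active means inhibition of 40% or more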;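 further: 0% = enzyme controls without compound and 100% = no-enzyme blanks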
Target sequence (Q9Y337 67-293 limits assumed): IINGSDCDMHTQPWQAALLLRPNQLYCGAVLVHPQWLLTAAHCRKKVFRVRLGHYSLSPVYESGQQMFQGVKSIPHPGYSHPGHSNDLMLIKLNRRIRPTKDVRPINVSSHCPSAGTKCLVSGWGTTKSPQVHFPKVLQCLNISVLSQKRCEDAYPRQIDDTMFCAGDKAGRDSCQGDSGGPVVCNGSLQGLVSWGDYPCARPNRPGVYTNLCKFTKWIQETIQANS
FXIIa inh: factor XIIa (human) inhibition | P00748 | purified FXIIa, Boc-QGR-AMC fluorogenic substrate, 2 h | inhibition, % at 5 µM | 220,000 tested, 0.3% active; in the data active means inhibition above about 40%;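 further: 0% = enzyme with no compound and 100% = blank without enzyme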
AHR act: activators of human aryl hydrocarbon receptor. activation, % at 5 µM. 320,000 tested, 2.5% active. P35869. AHR-responsive luciferase reporter cells, luminescence. AID 2796; in the data active means activation above about 47%;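 further: 0% = vehicle wells and 100% = reference agonist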
STAT3 activator: STAT3 signaling activation; U3A cells, IL-6 STAT3-luciferase reporter, luminescence; 100% = signal with IL-6 EC80 alone; activation (% of control), % at 5.6 µM; 190,000 tested, 0.91% active; AID 871;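 active means activation above the screen-wide mean of compound activation plus 3 SD, cut at about 130% in these data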;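 further: 0% = background luminescence of wells with medium and substrate only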
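Material: human STAT1-deficient U3A cells with stable STAT3-luciferase reporter / Probe or stimulus: IL-6 stimulus at 33 ng/mL final / Schedule: 1 h compound pre-exposure, 6 h IL-6 stimulation, 37 °C / Technique: luminescence / Read-out basis: percent of IL-6-only median luminescence / Control set: IL-6-only high control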
FXIa inh 1536: factor XIa (human) inhibition. P03951. purified FXIa, Boc-Glu-Ala-Arg-AMC fluorogenic substrate. inhibition, % at 5 µM. 220,000 tested, 0.14% active;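 active means inhibition of at least 40%; inactive means inhibition below 40%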;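 further: fluorescence of freed AMC excited at 355 nm; 0% = enzyme without compound and 100% = no enzyme blank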
An asterisk follows results filed as active; x = no result given. The list is not random: actives were taken first. Their share in the collection is about 3.5%.

SMILES	thrombin 1536	KLK5 inh	FXIIa inh	AHR act	STAT3 activator	FXIa inh 1536
Cc1ccc(Cl)cc1NC(C#N)c1ccccc1 (stereo unspecified)	-3.4	0.9	9.4	9.0	x	0.6
O=C(c1ccco1)N1CCN(c2c(-c3ccccc3)c3cc(Cl)ccc3[nH]c2=O)CC1	8.1	-9.5	24.7	5.3	72.9	-1.7
CC(C)c1ccc(NC(=O)C2CCCN(S(=O)(=O)c3cnc[nH]3)C2)cc1 (stereo unspecified)	7.5	62.1*	-0.5	9.8	94.0	-1.9
Nc1nc(CCl)nc(Nc2ccc3ccccc3c2)n1	1.1	61.4*	17.9	x	x	32.1
COC(=O)/C=C/C(=O)Nc1cccnc1	-9.5	-1.8	4.0	4.9	103.4	-5.8
Cc1ccc(C)c(C(=O)OCC(=O)Nc2cccc(S(=O)(=O)N3CCCCC3)c2)c1	x	x	x	0.8	x	x
Cc1ccc(CSCC(=O)Nc2ccc3c(c2)OCO3)cc1	-3.1	46.0*	26.2	2.5	94.3	16.7
COc1ccc(OC)c(/C=N/NC(=O)c2cc3c(OC)cccc3[nH]2)c1	-1.0	0.1	-0.9	23.4	x	-1.0
COc1ccc(-c2nc3ncccc3o2)cc1NC(=O)c1ccco1	x	x	x	76.3*	x	x
COc1ccc(NC(=O)/C(=C\c2ccc(OC)c(OC)c2)NC(=O)c2ccco2)cc1	x	x	x	-5.3	x	x
O=C(O)C(=O)/C(=C\c1ccccc1)c1ccc2ccccc2n1	-0.3	-19.7	14.3	47.6*	168.8*	3.6
Cc1ccccc1Nc1nc(Nc2ccccc2C)nc(SC2=NCCS2)n1	3.0	8.6	18.5	5.1	94.5	1.6
CCOC(=O)Cc1cn2c(=O)cc(CSCC(=O)Nc3ccc(C)c(C)c3)nc2s1	-4.7	-39.4	-3.9	-0.5	95.9	-1.1
COc1ccccc1NC(=O)NC(=O)c1ccccc1	x	x	x	48.8*	x	x
O=C(NCCCn1ccnc1)c1cccc(Cl)c1	x	x	x	13.8	x	x
CN(C)S(=O)(=O)c1cc(NC(=O)[C@H](Cc2ccccc2)N2C(=O)c3ccccc3C2=O)ccc1Cl	-2.3	-9.0	16.6	71.3*	106.6	6.7
N=c1oc2ccc3ccccc3c2cc1-c1nc(-c2ccccc2)cs1	-7.0	-10.2	-0.8	14.8	112.1	2.3
COc1ccc2oc(C(=O)Nc3ccccn3)c(C)c2c1	x	x	x	71.8*	x	x
C/C(=N\NC(=O)c1cccc(N/N=C(\C)c2ccncc2)c1)c1ccncc1	-4.1	9.4	9.5	66.7*	91.2	1.3
CN(c1cccc(NC(=O)COc2ccc(Cl)cc2Cl)c1)S(C)(=O)=O	1.5	-8.7	8.0	0.4	99.6	6.2
CCCCNC(=O)c1ccccc1NC(=O)c1ccc2c(c1)OCO2	5.7	-0.3	7.0	58.1*	86.2	1.0
CCn1c(SCC(=O)N(C)c2ccccc2)nc2c([nH]c3ccccc32)c1=O	x	x	x	71.9*	x	x
C/C(=N\NC(=O)c1ccccc1)c1ccc(-n2ccnc2)cc1	-5.6	-2.1	8.7	20.9	100.0	-6.2
CCOc1ccc(OCC)c(NC(=O)CCS(=O)(=O)c2ccc(Br)s2)c1	43.3*	-4.0	5.0	14.3	102.3	-5.2
CN(C)S(=O)(=O)c1cccc(NC(=O)c2c[nH]c3ccccc23)c1	x	x	x	49.4*	x	x
SMILES	thrombin 1536	KLK5 inh	FXIIa inh	AHR act	STAT3 activator	FXIa inh 1536
O=[N+]([O-])c1ccc(Nc2ccccc2)nc1	2.5	-1.3	14.8	10.7	94.2	10.7
COc1cc(/C=N/NC(=O)c2cc(-c3cccn3C)n[nH]2)cc(OC)c1OC	-6.7	2.8	5.9	19.1	134.3*	-6.6
O=C(Nc1ccc(F)cc1)C(Sc1nc2ccccc2[nH]1)c1ccccc1 (stereo unspecified)	-2.5	-3.2	2.9	69.3*	101.6	6.0
CC(C)(C)C(=O)/C=c1\[nH]c(=O)/c(=C\c2ccccc2F)s1	-3.5	-0.7	5.7	53.2*	91.4	-3.3
COc1ccccc1C(=O)NCCC(=O)NCc1ccncc1	x	x	x	4.8	x	x
CN(C)/C=C/C(=O)c1ccc2noc(-c3cccc(F)c3)c2c1	x	x	x	2.4	x	x
CC1CN(C(=O)C2(C)CC2(Br)Br)CC(C)O1 (stereo unspecified)	-0.4	-17.3	25.8	2.4	100.9	25.1
Cc1cc(C(=O)NC(=S)Nc2ccccc2N2CCOCC2)ccc1[N+](=O)[O-]	-3.9	-7.8	4.0	12.4	104.3	-4.1
CC(=O)NC12CC3CC(C)(C1)CC(NC(C)=O)(C3)C2	4.8	-5.4	12.6	-0.5	98.1	1.4
O=C(Nc1cc(S(=O)(=O)N2CCOCC2)ccc1N1CCCC1)c1ccc2c(c1)S(=O)(=O)c1ccccc1C2=O	-3.4	x	7.4	2.6	110.2	-1.4
Cc1ccc([N+](=O)[O-])c(OCCN2CCNCC2)c1	-7.1	-9.1	-3.9	-0.6	88.1	-14.7
Cn1cc(-c2ccc(Cl)cc2)cc(C#N)c1=O	4.6	-1.9	4.4	-2.9	92.0	-5.4
CN1C(=O)/C(=C/c2ccccc2OCc2ccc(F)cc2)N(C)C1=S	1.3	28.1	-2.1	77.5*	115.8	-9.0
Fc1cccc(/C=N/NC(=S)Nc2ccccc2Cl)c1	-2.3	-2.9	8.7	76.1*	98.9	-1.0
Cc1ccccc1CN1CCc2c(OCC(=O)N3CCCc4ccccc43)cccc2C1=O	0.7	53.3*	9.3	4.1	102.2	13.4
O=C(/C=C/c1ccco1)c1cccnc1	x	x	x	0.1	x	x
Nn1c(-c2cccs2)nc2sc3c(c2c1=O)CCCC3	3.0	-8.0	15.9	58.1*	128.5	4.8
O=C(CSc1nnc(-c2ccc(Cl)cc2Cl)n1C1CCCCC1)N1CCCC1	-2.4	-23.4	4.0	-1.4	95.3	-6.2
CC(=O)Nc1cccc(-c2cnc(N)c(C(=O)c3cccnc3)n2)c1	x	x	x	0.8	x	x
COc1cccc(Nc2nc(NCCO)c3ccccc3n2)c1	2.6	-3.9	13.0	49.2*	78.0	3.9
Nc1nc2ccc(N3CCOCC3)cc2s1	-0.3	-3.0	11.4	13.1	91.8	0.0
CN(C)S(=O)(=O)c1cccc(NC(=O)CCc2nc3cc(S(=O)(=O)N4CCOCC4)ccc3n2C)c1	x	x	x	1.6	x	x
CCOC(=O)C1=C(N)Oc2ccc3ccccc3c2C1c1cccc(O)c1 (stereo unspecified)	x	x	x	50.1*	x	x
O=S(=O)(Nc1ncnc2sc3c(c12)CCC3)c1ccc2ccccc2c1	1.4	8.1	13.8	3.3	100.0	0.4
Cc1nc2ccccc2n1CCN1CCOCC1	1.8	20.5	14.0	72.5*	98.0	0.1
Cn1cc(/C=N/NC(N)=S)c2ccccc21	-25.4	-2.5	-0.9	14.9	x	1.3
Cc1ccc(-c2cc(C(=O)NCc3ccccn3)c3ccccc3n2)cc1C	-7.5	-40.5	-8.4	56.0*	98.6	-5.7
C=CCSc1cc(C)nc2c(-c3ccccc3)cnn12	-2.6	-2.2	9.2	98.6*	x	3.2
